For orientation: IC50 means the concentration that inhibits the measured activity by half. Lower therefore signals inhibition by little substance. By pKa is commonly meant the negative logarithm of the acid dissociation constant. Low readings indicate a stronger acid or weaker base, high ones a weaker acid or stronger base.

These results are taken from ChEMBL document CHEMBL1124392, “Potential antitumor agents. 57. 2-Phenylquinoline-8-carboxamides as "minimal" DNA-intercalating antitumor agents with in vivo solid tumor activity” (J Med Chem, 1989).

Data set [1] relates to Nucleic Acid. The data set can be described thus: Binding constant to poly[d(G-C)] by ethidium bromide displacement. Format: nucleic-acid assay.
Data set [2] concerns P388. Kind of data set: Percentage increase in lifespan of mice treated at 100 mg/kg/day on days 1, 5, 9 after intraperitoneal inoculation of P388 leukemia cells.
Data set [3] relates to L1210. The data set can be described thus: Concentration to inhibit growth of murine leukemia cells in culture by 50%. The format is functional, cell-based. The settings on record: Mus musculus. In outline: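 Murine L1210 leukemia cells were grown in culture with drug for 40 h. IC50 is the drug concentration, in nM, that inhibits growth by 50%.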
Data set [4] has as its system Lewis lung carcinoma cell line. Kind of data set: Percentage increase in lifespan of mice treated at 100 mg/kg/day on days 5, 9, 13 after intravenous up to the toxic dose levels tested. The format is functional, organism-based. The settings on record: Mus musculus. In outline: (§1)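 Mice were inoculated intravenously with 10^6 Lewis lung carcinoma cells. Drug was given ip in 30% v/v ethanol/water on days 5, 9 and 13. ILS is the percentage increase in lifespan at the optimal dose, with six animals per group.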

Data set [5] concerns Nucleic Acid. Kind of data set: Binding constant to poly[d(A-T)] by ethidium bromide displacement. Format: nucleic-acid assay.
Data set [6] relates to Lewis lung carcinoma cell line. Kind of data set: Percentage increase in lifespan of mice treated at 65 mg/kg/day on days 5, 9, 13 after intravenous up to the toxic dose levels tested. The format is functional, organism-based. The settings on record: Mus musculus. In outline:
as §1

The test system of data set [7] is P388. The data set can be described thus: Percentage increase in lifespan of mice treated at 65 mg/kg/day on days 1, 5, 9 after intraperitoneal up to the toxic dose levels tested. The settings on record: Mus musculus.
Data set [8] deals with P388. Kind of data set: Percentage increase in lifespan of mice treated at 225 mg/kg/day on days 1, 5, 9 after intraperitoneal inoculation of P388 leukemia cells.
For data set [9], the system named is P388. Kind of data set: Percentage increase in lifespan of mice treated at 65 mg/kg/day on days 1, 5, 9 after […] up to the toxic dose levels tested. The settings on record: Mus musculus. The format is functional, organism-based. The method, boiled down:
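Mice were inoculated intraperitoneally with 10^6 P388 leukemia cells. Drug was given ip in 30% v/v ethanol/water on days 1, 5 and 9. ILS is the percentage increase in lifespan of treated over untreated tumor-bearing animals at the optimal dose, with six animals per group. Values above 20% count as significant, and long-term survivors were scored at 50 days.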

The test system of data set [10] is Nucleic Acid. Kind of data set: Binding constant for poly[d(G-C)] by ethidium bromide displacement. Format: nucleic-acid assay.
For data set [11], the system named is Nucleic Acid. Kind of data set: Binding constant for poly[d(A-T)] by ethidium bromide displacement. The format is nucleic-acid assay.
Data set [12] concerns P388. Kind of data set: Percentage increase in lifespan of mice treated at 100 mg/kg/day on days 1, 5, 9 after intravenous inoculation of P388 leukemia cells. The format is functional, Mus musculus. The settings on record: for ILS at 100 mg/kg/day: Mus musculus, P388.
Data set [13] has as its system P388. Kind of data set: Percentage increase in lifespan of mice treated at 150 mg/kg/day on days 1, 5, 9 after intraperitoneal up to the toxic dose levels tested. Particulars: Mus musculus.
Data set [14] concerns P388. Kind of data set: Percentage increase in lifespan of mice treated at 45 mg/kg/day on days 1, 5, 9 after intraperitoneal up to the toxic dose levels tested. Particulars: Mus musculus.
Data set [15] deals with Lewis lung carcinoma cell line. The data set can be described thus: Percentage increase in lifespan of mice treated at 100 mg/kg/day on days 5, 9, 13 after intravenous inoculation of lewis lung carcinoma cells. Format: functional, Mus musculus. In outline:
(§2)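 Mice were given 10^6 Lewis lung carcinoma cells intravenously. Drug was dosed intraperitoneally on days 5, 9 and 13 as a solution in 0.1 mL of 30% v/v ethanol/water, with groups of six animals. Read-out was the percentage increase in lifespan of treated tumor-bearing mice.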

Data set [16] can be described thus: pKa determined in aqueous solutions spectrophotometrically.
Data set [17] deals with Lewis lung carcinoma cell line. Kind of data set: Percentage increase in lifespan of mice treated at 65 mg/kg/day on days 5, 9, 13 after intravenous inoculation of lewis lung carcinoma cells. The format is functional, Mus musculus. In outline:
as §2

Data set [18] deals with P388. Kind of data set: Percentage increase in lifespan of mice treated at 65 mg/kg/day on days 1, 5, 9 after intraperitoneal inoculation of P388 leukemia cells.
In data set [19] the test system is P388. The data set can be described thus: Percentage increase in lifespan of mice treated at 100 mg/kg/day on days 1, 5, 9 after intraperitoneal up to the toxic dose levels tested. The settings on record: Mus musculus.
The subject of data set [20] is Lewis lung carcinoma cell line. The data set can be described thus: Percentage increase in lifespan of mice treated at 150 mg/kg/day on days 5, 9, 13 after intravenous inoculation of lewis lung carcinoma cells. Format: functional, Mus musculus. The method, boiled down:
as §2

The source made the active and inactive calls. No cut-off for these calls is given here.

`CN(C)CCNC(=O)c1cccc2ccc(-c3ccc(F)cc3)nc12`: the results for the Log K in [1] and in data set [5] were 6.66 and 6.74, respectively. The same molecule came in with an ILS in data set [2] of 24. In data set [3], this molecule returned an IC50 of 0.73 µM. Further, the ILS result in data set [4] was “inactive”.

As for `CN(C)CCCCNC(=O)c1cccc2ccc(-c3ccccc3)nc12`, the Log K in data set [1] turned out to be 5.89; in data set [5], 6.19. Besides, the ILS in data set [2] worked out at 93. For the same molecule, in data set [3], the midpoint of inhibition, the IC50, lay at 0.68 µM.

Regarding `O=C(NCCNCCO)c1cccc2ccc(-c3ccccc3)nc12`, the Log K stood at 6.31 in data set [1] and 6.22 in data set [5]. Further, the ILS result in data set [6] and in data set [7] was “inactive” throughout. Further, in data set [3], 0.036 µM corresponded to half-maximal inhibition (IC50).

Regarding `COc1cccc(-c2ccc3cccc(C(=O)NCCN(C)C)c3n2)c1`, the figures for the Log K in [1] and in data set [5] were 6.41 and 6.3, respectively. The molecule also showed an ILS in data set [8] of 46. In data set [3], this molecule showed an IC50 of 0.86 µM.

With `CC(=O)Nc1ccc(-c2ccc3cccc(C(=O)NCCN(C)C)c3n2)cc1`, in data set [3], 0.6 µM corresponded to half-maximal inhibition (IC50). The ILS entry in [9] was “inactive”. The Log K in data set [10] turned out to be 7.07; in data set [11], 6.49.

With `CN(C)CCCCCNC(=O)c1cccc2ccc(-c3ccccc3)nc12`, the Log K in data set [1] amounted to 5.73; in data set [5], 5.9. Also, half-maximal inhibition in [3] (IC50) was put at 1.3 µM. Also, the ILS result in [9] and in data set [4] was “inactive” throughout.

For `CN(C)CCCNC(=O)c1cccc2ccc(-c3ccccc3)nc12`, the Log K in data set [1] is 5.62; in [5], 5.9. This molecule displayed an ILS at 100 mg/kg/day in data set [12] of 71%. This molecule also yielded a half-inhibitory concentration (IC50) in data set [3] of 1.14 µM. In addition, in [4], the ILS result is “inactive”.

Take `CN(C)CCNC(=O)c1cccc2ccc(-c3ccc(-c4ccccc4)cc3)nc12`: the figures for the Log K in [1] and in data set [5] were 6.96 and 6.88, respectively. For the same molecule, inhibition in data set [3] was half-maximal at 1.29 µM (IC50). The ILS entry in [13] was “inactive”.

As for `CN(C)CCNC(=O)c1cccc2ccc(-c3ccc(NS(C)(=O)=O)cc3)nc12`, the Log K in data set [1] turned out to be 6.22; in data set [5], 6.04. For the same molecule, the midpoint of inhibition in data set [3], the IC50, lay at 1.33 µM. Further, the ILS result in [14] was “inactive”.

In the case of `CN(C)CCNC(=O)c1cccc2ccc(-c3cccnc3)nc12`, the Log K in data set [1] stood at 6.09; in data set [5], 5.81. The ILS in [2] came out at 58; in data set [15], 55. The molecule further had an IC50 in data set [3] of 0.84 µM.

Regarding `O=C(NCCN1CCOCC1)c1cccc2ccc(-c3ccccc3)nc12`, the Log K in [1] amounted to 5.61; in data set [5], 6.12. Moreover, in data set [7], the ILS result was “inactive”. For the same molecule, inhibition in data set [3] was half-maximal at 0.044 µM (IC50).

As to `CN(C)CCNC(=O)c1cccc2ccc(-c3ccc(Br)cc3)nc12`, the figures for the Log K in [1] and in data set [5] were 6.68 and 6.63, respectively. In data set [2], this molecule registered an ILS of 72. Moreover, the IC50 in data set [3] came out at 0.6 µM. For the same molecule, in data set [4], the ILS entry is “inactive”.

Take `CN(C)CCNC(=O)c1cccc2ccc(-c3ccc(Cl)cc3)nc12`: the Log K is 5.99 in data set [1] and 6.08 in data set [5]. Also, in data set [16], the pKa came out at 2.42. In addition, the ILS was 45 in [17] and 52 in data set [2]. In addition, 1.17 µM corresponded to half-maximal inhibition in data set [3] (IC50).

In the case of `CN(C)CCNC(=O)c1cccc2ccc(-c3cccc(Cl)c3)nc12`, the values for the Log K in data set [1] and in data set [5] were 6.47 and 6.05, respectively. Moreover, the ILS result in [6] was “inactive”. Besides, the ILS in data set [18] amounted to 40. For the same molecule, the concentration for half-maximal inhibition (IC50) in [3] came out at 1.2 µM.

Consider `CN(C)CCNC(=O)c1cccc2ccc(-c3ccc(I)cc3)nc12`, for which the Log K in data set [1] was determined as 6.87; in data set [5], 6.8. The molecule further showed an ILS in [2] of 48. The same molecule returned an IC50 in data set [3] of 0.4 µM. Besides, the ILS result in data set [4] was “inactive”.

For the molecule `CN(C)CCNC(=O)c1cccc2ccc(-c3ccncc3)nc12`, the Log K in data set [1] turned out to be 6.32; in [5] it was 5.82. In [17], this molecule had an ILS of 191. In data set [3], half-maximal inhibition (IC50) required 0.17 µM.

As for `CN(C)CCNC(=O)c1cccc2ccc(-c3ccc([N+](=O)[O-])cc3)nc12`, the results for the Log K in data set [1] and in data set [5] were 6.13 and 6.28, respectively. The ILS in data set [17] worked out at 85; in [12] it was 58. Moreover, half-maximal inhibition in [3] (IC50) was put at 0.29 µM.

For `CN(C)CCNC(=O)c1cccc2ccc(-c3ccc4ccccc4c3)nc12`, the Log K in data set [1] worked out at 7.35; in data set [5], 7. In [3], the IC50 was 0.86 µM. Further, the ILS result in [13] is “inactive”.

As to `CN(C)CCNC(=O)c1cccc2ccc(-c3ccc(C(F)(F)F)cc3)nc12`, the Log K in data set [1] stood at 6.72; in data set [5], 6.64. In addition, the ILS entry in data set [19] and in data set [4] was “inactive” throughout. The molecule further displayed an IC50 in data set [3] of 2.1 µM.

On to `CN(C)CCNC(=O)c1cccc2ccc(-c3ccccc3)nc12`, for which the results for the Log K in data set [1] and in data set [5] were 5.92 and 5.98, respectively. Besides, the ILS at 100 mg/kg/day in data set [12] came to 91%; in [15] (Mus musculus, Lewis lung carcinoma) it was 70%.

In the case of `CN(C)CCNC(=O)c1cccc2ccc(-c3ccccn3)nc12`, the figures for the Log K in data set [1] and in data set [5] were 5.85 and 5.82, respectively. In addition, the ILS came out at 73 in data set [12] and 84 in data set [15]. In data set [3], inhibition was half-maximal at 1.64 µM (IC50).

In the case of `CN(C)CCNC(=O)c1cccc2ccc(-c3ccccc3Cl)nc12`, the Log K was found to be 5.12 in [1] and 5.32 in data set [5]. Moreover, half-maximal inhibition in [3] (IC50) required 8.1 µM. Further, the ILS result in data set [9] is “inactive”.

As for `CN(C)CCNC(=O)c1cccc2ccc(-c3ccc(N)cc3)nc12`, the Log K was 6.96 in data set [1] and 6.42 in data set [5]. Besides, the values for the ILS in [2] and in data set [20] were 28 and 59, respectively. This molecule came in with an IC50 in [3] of 0.2 µM.

On to `Br.Br.CN(C)CCNC(=O)c1cccc2ccc(-c3ccc(O)cc3)nc12`, for which the results for the Log K in data set [1] and in data set [5] were 6.48 and 6.3, respectively. The molecule further displayed an ILS in [12] of 22. Also, it took 1.28 µM to reach half-maximal inhibition in data set [3] (IC50). Further, the ILS entry in data set [4] was “inactive”.

As to `COc1ccc(-c2ccc3cccc(C(=O)NCCN(C)C)c3n2)cc1`, the values for the Log K in [1] and in data set [5] were 6.27 and 6.4, respectively. In data set [16], this molecule registered a pKa of 3.28. The same molecule showed an ILS in data set [12] of 42. This molecule also came in with a 50% inhibitory concentration (IC50) in data set [3] of 1.29 µM. For the same molecule, the ILS entry in data set [4] is “inactive”.

`CN(C)CCNC(=O)c1cccc2ccc(-c3ccc(S(C)(=O)=O)cc3)nc12` gave an ILS in data set [2] of 29. Further, in data set [3], the IC50 worked out at 5.8 µM. The ILS result in data set [4] was “inactive”. In data set [5], this molecule had a Log K of 5.68.
